Bioassay records deposited in PubChem BioAssay by several laboratories.
A selection: hits, their analogues and other compounds. The true share with any hit is near 3.1%.
UHRF1 MBD2 ctr: blocks human UHRF1 binding to methylated DNA; Q96T88; UHRF1 binding to methylated oligo, TR-FRET; inhibition, % at 4.4 µM; 370,000 tested, 0.75% active; AID 687016; in the data active = inhibition above about 21%;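 note: UHRF1 SRA domain binding a hemimethylated CpG hairpin DNA probe; 0% = median of test compound wells and 100% = reference inhibitor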
MBD2 inh: MBD2-methylated oligo binding inhibition. Q9UBB5. TR-FRET, MBD2 binding to methylated oligonucleotide. inhibition, % at 4.4 µM. 370,000 tested, 0.31% active; in the data active = inhibition above about 13%
Target sequence (Q9UBB5 whole entry, looked up): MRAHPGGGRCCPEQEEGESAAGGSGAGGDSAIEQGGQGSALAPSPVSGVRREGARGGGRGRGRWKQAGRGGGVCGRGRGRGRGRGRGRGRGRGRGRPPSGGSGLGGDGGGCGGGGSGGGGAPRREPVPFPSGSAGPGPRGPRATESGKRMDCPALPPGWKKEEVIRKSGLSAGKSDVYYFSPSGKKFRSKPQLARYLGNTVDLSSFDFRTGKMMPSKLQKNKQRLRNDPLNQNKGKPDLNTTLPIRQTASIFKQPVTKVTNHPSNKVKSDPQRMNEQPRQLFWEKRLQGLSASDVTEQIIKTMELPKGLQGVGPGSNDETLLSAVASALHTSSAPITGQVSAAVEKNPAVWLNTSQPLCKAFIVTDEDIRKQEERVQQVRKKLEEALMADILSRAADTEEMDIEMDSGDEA
CSN inh: inhibitors of human CSN-mediated cullin deneddylation; Q92905; Purified CSN, SCF-Nedd8-OG deneddylation, fluorescence polarization; 360,000 tested, 0.38% active; inhibition, % at 12.5 µM;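 active = pattern-corrected inhibition above about 35%, with an unprinted fluorescence ratio check between 0.5 and 1.5, limit read from the data, passing the limit was not always enough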;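 note: 0% = enzyme with substrate and 100% = substrate without enzyme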
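test system = HEK293T-derived human Csn5 enzyme | amount = 0.24 nM Csn5 enzyme, final concentration | medium = Tris/NaCl/DTT buffer, pH 7.5 | schedule = 90 min reaction at room temperature | signal = FP | evaluation = inhibition of Csn5 cleavage, % | compound dosing = single dose of 12.5 µM compound with 0.25% DMSO | probe or stimulus = 10 nM SCFSkp2-Nedd8OG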
rCAG RNA binder: binds r(CAG) RNA repeats; r(CAG) RNA repeat, TO-PRO-1 dye displacement fluorescence; inhibition, % at 3 µM; 370,000 tested, 1.3% active; AID 651821;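 active = inhibition above the plate cutoff, the mean of all test compounds on that plate plus 3 SD, cut at about 35% in these data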;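 note: 0% = DMSO alone and 100% = 100 µM mitoxantrone as full dye displacement; higher means more dye released from RNA so lower well fluorescence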
LEDGF integ inh: blocks HIV-1 LEDGF/p75-dependent DNA integration; TR-FRET IN-LEDGF/p75 DNA integration, Eu/Cy5; inhibition, % at 3.7 µM; 370,000 tested, 0.64% active; AID 743269;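 active = inhibition above the screen-wide mean plus 3 SD, cut at about 13% in these data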;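 note: signal is the Cy5 over europium emission ratio at 671 and 618 nm; 0% = plate median of compound wells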
ATG4B inh: blocks human ATG4B protease cleavage of LC3 substrate | Q9Y4P1 | ATG4B cleavage of LC3-PLA2, NBD-HPC fluorescence, 1 h | inhibition, % at 8.33 µM | 340,000 tested, 0.51% active | AID 504462; in the data active = inhibition above about 40%
ATG4B confirm: confirmation of human ATG4B inhibitors; shares compounds with ATG4B inh; ATG4B protease fluorescent substrate cleavage assay; inhibition, % at 8.33 µM; 320 tested, 92% active; AID 504757; in the data active = inhibition above about 39%
PLA2 ctr: PLA2 (human) inhibition in ATG4B counter-screen; shares compounds with ATG4B inh; purified PLA2, NBD-C6-HPC fluorescence, 45 min; inhibition, % at 8.33 µM; 1,600 tested, 66% active; in the data active = inhibition above about 50%
Target sequence (P04054 whole entry, looked up): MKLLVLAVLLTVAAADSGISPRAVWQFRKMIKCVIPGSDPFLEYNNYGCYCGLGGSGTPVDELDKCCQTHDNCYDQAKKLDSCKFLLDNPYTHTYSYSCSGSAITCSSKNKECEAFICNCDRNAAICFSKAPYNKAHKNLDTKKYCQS
Active calls of the source: *; x = no result given.

SMILES | UHRF1 MBD2 ctr | MBD2 inh | CSN inh | rCAG RNA binder | LEDGF integ inh | ATG4B inh | PLA2 ctr | others
CCc1nnc(NC(=O)c2ccc(S(=O)(=O)N3CCCC(C)C3)cc2)o1 (stereo unspecified) | 0 | -1 | 1 | 11 | -3 | -11 | x
Cc1onc(-c2ccccc2Cl)c1C(=O)N1CCC(C(N)=O)CC1 | 7 | 1 | 0 | 3 | -8 | -12 | x
COc1cc2c(c(OC)c1)[C@H](/C=C/c1ccccc1)[C@@H]([C@H](O)CO)OC2 | 0 | -3 | x | 4 | -2 | x | x
CCOC(=O)N1CCN(C(=O)C[C@H]2C[C@@]3(C(=O)OC)C(=C[C@H](C(C)C)O[C@@H]3C3CC3)N(CCc3ccc(OC)c(OC)c3)C2=O)CC1 | -1 | -3 | x | 2 | -2 | x | x
O=C(Oc1c(-c2ccccc2)c(=O)n2c3c(cccc13)CC2)c1ccc(Cl)cc1 | 0 | -6 | -1 | 1 | -7 | 62* | 67*
CC(C)CN1C(=O)C[C@@]2(C(=O)N(C)c3ccc(NC(=O)C(F)(F)F)cc32)C1c1ccccc1 (stereo partly specified) | 2 | 1 | x | -1 | 1 | x | x
O=C(NCc1cccc(Cl)c1)NCc1cccc(Cl)c1 | 2 | -3 | -5 | -1 | 1 | 73* | 77*
Nc1[nH]c(C(=O)c2ccccc2)c(-c2ccccc2[N+](=O)[O-])c1C(=O)NCCc1c[nH]c2ccccc12 | 1 | 1 | x | 15 | 0 | x | x
COc1ccc(OC)c(NS(=O)(=O)c2ccc(SC)cc2)c1 | 3 | 4 | -6 | 3 | 3 | -7 | x
O=C(/C=C/c1cc[n+](CC(=O)c2ccc3cccc4c3c2CC4)cc1)c1ccc2cccc3c2c1CC3 | x | x | 113* | x | x | 32 | x
O=C(Nc1ccc(N2CCCCCC2)cc1)c1ccccc1Cl | -2 | -2 | -2 | 0 | 0 | 51* | 50
COC(=O)c1ccc(CSc2nc3c(c(=O)n2-c2ccc(Br)cc2)SCC3)o1 | -1 | -2 | 3 | 6 | 0 | 65* | 73*
CCCc1cc(=O)[nH]c(SCc2cc(Cl)ccc2OC(F)F)n1 | 5 | 2 | -3 | 7 | 3 | 57* | 48 | ATG4B confirm=52*
COc1ccc2[nH]c(C(=O)N3CCc4ccccc4C3)c(C)c2c1 | 0 | -4 | 0 | -3 | -1 | 62* | 64*
O=C(O)c1cc2c(cc1NC(=O)c1ccccc1OC(F)F)OCCCO2 | -2 | -1 | -2 | 5 | 5 | 44* | 42 | ATG4B confirm=58*
O=C(c1cccc(C(F)(F)F)c1)c1c[nH]c(C(=O)NCC2CCCO2)c1 (stereo unspecified) | 24* | 2 | -5 | -6 | 1 | 5 | x
O=Cc1cccc(OCc2cccc3ccccc23)c1 | 5 | -1 | 2 | 1 | 3 | 61* | 73*
Cc1c(NC(=O)C2CCCN(S(=O)(=O)c3ccc(Br)s3)C2)c(=O)n(-c2ccccc2)n1C (stereo unspecified) | -1 | -3 | x | 1 | -1 | x | x
COc1cc(/C=C2/C(=N)N3C=CSC3=NC2=O)ccc1OCCCOc1c(C)cccc1C | -3 | -5 | 5 | 2 | 2 | 49* | 37 | ATG4B confirm=57*
COC(=O)C1CN(C2CCCC2)CCS(=O)(=O)N1Cc1cn(Cc2ccc(C)cc2)nn1 (stereo unspecified) | 4 | -2 | x | 4 | -1 | x | x
O=C1CCCC2=C1C1(CCCC1)N=C(Nc1nc3ccccc3s1)N2 | -2 | 1 | 14 | 0 | 2 | 75* | 9
O=C(NCCO)C1(C(=O)C2CC2)CC(c2ccccc2C(F)(F)F)=NO1 (stereo unspecified) | -1 | 3 | x | 3 | 0 | x | x
Cc1cccc(NC(=S)NCCSc2ccc(Cl)cc2)c1 | 3 | 0 | 0 | -1 | -2 | 51* | 64*
COc1cc2c(cc1OC)CN(C(=O)CCOc1ccccc1)CC2 | -1 | 3 | 6 | 3 | 1 | -5 | x
C[C@H](O)[C@@H]1CN2CCc3c([nH]c4c(-c5ccccc5)cccc34)[C@@H]2C[C@@H]1N(C)C(=S)NCCc1ccccc1 | -6 | -6 | x | 10 | 2 | x | x
SMILES | UHRF1 MBD2 ctr | MBD2 inh | CSN inh | rCAG RNA binder | LEDGF integ inh | ATG4B inh | PLA2 ctr | others
Cc1ccc(S(=O)(=O)C2C(=O)N(C)C3(C)CC2c2ccccc2O3)cc1 (stereo unspecified) | 5 | -2 | -6 | -1 | 1 | 66* | 74*
CN1CCC(C)(C(=O)Nc2cccc(Oc3ccccc3)c2)C1 (stereo unspecified) | -2 | 1 | 1 | 2 | 5 | x | x
CC(C)(C)c1ccccc1N=Cc1ccc2ccccc2n1 | 7 | -2 | -1 | 0 | -6 | 54* | 35 | ATG4B confirm=74*
Cc1nc2c(C(=O)NCc3ccccc3)c[nH]n2c(=O)c1Cl | 4 | 4 | 5 | 41* | 1 | -2 | x
CN(Cc1ccccc1)S(=O)(=O)c1cccc(C(=O)OCc2ccc(C(F)(F)F)cc2)c1 | -2 | -2 | x | 2 | 4 | x | x
O=C(/C=C/c1ccccc1)NC(NC(=S)Nc1cc(Cl)ccc1Cl)C(Cl)(Cl)Cl (stereo unspecified) | 0 | -5 | -3 | 12 | -3 | 42* | 30
O=c1oc2ccccc2c(Nc2cccc(O)c2)c1[N+](=O)[O-] | -3 | -10 | 2 | 2 | 5 | -1 | x
CN(C)c1cccc(CNC(=O)c2ccc3nc([C@@H]4O[C@H](CO)[C@H](O)[C@H](O)[C@H]4O)[nH]c3c2)c1 | 81* | 1 | -1 | 2 | -1 | x | x
NC(=O)c1ccc(-n2nnnc2Oc2ccccc2)cc1 | 1 | 1 | 2 | 1 | -6 | 54* | 50
CCCC1CCC2(CC1)CCC2OC(=S)Nc1ccccc1Br (stereo unspecified) | -1 | -2 | x | x | -1 | x | x
S=C(NCCc1cccc(Cl)c1)NCc1ccccc1 | x | x | -4 | x | x | x | x
Cc1ccc(-n2c(C)cc(C(=O)COC(=O)c3ccc[nH]c3=O)c2C)cc1C | 2 | 7 | -10 | 5 | -1 | 45* | 6
CCCC[C@H]1C2CC(OC(=O)Nc3ccccc3)C(C2)[C@H]2CCCCN21 (stereo partly specified) | -1 | -2 | x | 0 | -4 | x | x
O=C(Nc1sc2c(c1C(=O)O)CCCC2)c1cccc(Cl)c1 | -1 | 4 | 3 | 84* | 2 | 42* | 51*
O=C(C1CCCN1S(=O)(=O)c1cccs1)N1CCc2ccccc2C1 (stereo unspecified) | 4 | 7 | x | 3 | 3 | x | x
